Laboratory results from article PMC6606825 (Journal of Ginseng Research, 2018).

Experiment: Pharmacokinetics of CK and its metabolite 20
Type: in vivo, healthy Chinese volunteers
Procedure, shortened: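 Healthy adults given one oral tablet dose fasting (overnight, or 10 h in a crossover food-effect arm); 30 subjects from the 100/200/400 mg groups were pooled with 24 from 200 mg fasting periods. Plasma was stored at −70°C, extracted with MTBE plus internal standards and assayed by LC-MS/MS. Cmax was observed and AUClast calculated by linear trapezoid, each divided by dose. The metabolite/parent ratio was also calculated. Genotyping used Sequenom MassARRAY, and log-transformed values were compared by one-way ANOVA.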

[1] = ABCC4 rs1151471 CC, n = 2, mean (SD)

- 20(S)-PPD AUClast/D (ABCB1 rs1045642 AA, mean (SD)): 0.59 (0.42)
- 20(S)-PPD Cmax/D (ABCB1 rs1045642 AA, mean (SD)): 0.02 (0.02)
- Ratio 20(S)-PPD/CK AUClast/D (ABCB1 rs1045642 AA, mean (SD)): 1.99 (1.55) %
- Ratio 20(S)-PPD/CK Cmax/D (ABCB1 rs1045642 AA, mean (SD)): 0.54 (0.42) %
- 20(S)-PPD AUClast/D (ABCB1 rs1045642 AG, mean (SD)): 0.87 (0.93)
- 20(S)-PPD Cmax/D (ABCB1 rs1045642 AG, mean (SD)): 0.03 (0.03)
- Ratio 20(S)-PPD/CK AUClast/D (ABCB1 rs1045642 AG, mean (SD)): 5.28 (8.05) %
- Ratio 20(S)-PPD/CK Cmax/D (ABCB1 rs1045642 AG, mean (SD)): 1.49 (2.26) %
- 20(S)-PPD AUClast/D (ABCB1 rs1045642 GG, mean (SD)): 0.82 (0.62)
- 20(S)-PPD Cmax/D (ABCB1 rs1045642 GG, mean (SD)): 0.03 (0.02)
- Ratio 20(S)-PPD/CK AUClast/D (ABCB1 rs1045642 GG, mean (SD)): 3.23 (2.77) %
- Ratio 20(S)-PPD/CK Cmax/D (ABCB1 rs1045642 GG, mean (SD)): 0.80 (0.66) %
- 20(S)-PPD AUClast/D (ABCB1 rs1128503 AA, mean (SD)): 0.90 (0.79)
- 20(S)-PPD Cmax/D (ABCB1 rs1128503 AA, mean (SD)): 0.03 (0.03)
- Ratio 20(S)-PPD/CK AUClast/D (ABCB1 rs1128503 AA, mean (SD)): 4.27 (5.15) %
- Ratio 20(S)-PPD/CK Cmax/D (ABCB1 rs1128503 AA, mean (SD)): 1.30 (2.07) %
- 20(S)-PPD AUClast/D (ABCB1 rs1128503 AG, mean (SD)): 0.77 (0.80)
- 20(S)-PPD Cmax/D (ABCB1 rs1128503 AG, mean (SD)): 0.03 (0.03)
- Ratio 20(S)-PPD/CK AUClast/D (ABCB1 rs1128503 AG, mean (SD)): 4.67 (7.55) %
- Ratio 20(S)-PPD/CK Cmax/D (ABCB1 rs1128503 AG, mean (SD)): 1.12 (1.52) %
- 20(S)-PPD AUClast/D (ABCB1 rs1128503 GG, mean (SD)): 0.73 (0.70)
- 20(S)-PPD Cmax/D (ABCB1 rs1128503 GG, mean (SD)): 0.02 (0.02)
- Ratio 20(S)-PPD/CK AUClast/D (ABCB1 rs1128503 GG, mean (SD)): 1.89 (0.94) %
- Ratio 20(S)-PPD/CK Cmax/D (ABCB1 rs1128503 GG, mean (SD)): 0.46 (0.25) %
- 20(S)-PPD AUClast/D (ABCB1 rs2032582 AA, mean (SD)): 0.78 (0.53)
- 20(S)-PPD Cmax/D (ABCB1 rs2032582 AA, mean (SD)): 0.03 (0.02)
- Ratio 20(S)-PPD/CK AUClast/D (ABCB1 rs2032582 AA, mean (SD)): 4.64 (7.42) %
- Ratio 20(S)-PPD/CK Cmax/D (ABCB1 rs2032582 AA, mean (SD)): 1.20 (1.55) %
- 20(S)-PPD Cmax/D (ABCB1 rs2032582 CA, mean (SD)): 0.03 (0.03)
- Ratio 20(S)-PPD/CK AUClast/D (ABCB1 rs2032582 CA, mean (SD)): 4.60 (7.08) %
- Ratio 20(S)-PPD/CK Cmax/D (ABCB1 rs2032582 CA, mean (SD)): 1.34 (2.13) %
- 20(S)-PPD AUClast/D (ABCB1 rs2032582 CC, mean (SD)): 0.92 (0.62)
- 20(S)-PPD Cmax/D (ABCB1 rs2032582 CC, mean (SD)): 0.03 (0.02)
- Ratio 20(S)-PPD/CK AUClast/D (ABCB1 rs2032582 CC, mean (SD)): 3.50 (2.84) %
- Ratio 20(S)-PPD/CK Cmax/D (ABCB1 rs2032582 CC, mean (SD)): 0.74 (0.49) %
- 20(S)-PPD AUClast/D (ABCC2 rs717620 CC, mean (SD)): 0.64 (0.51)
- 20(S)-PPD Cmax/D (ABCC2 rs717620 CC, mean (SD)): 0.02 (0.02)
- Ratio 20(S)-PPD/CK AUClast/D (ABCC2 rs717620 CC, mean (SD)): 3.02 (4.69) %
- Ratio 20(S)-PPD/CK Cmax/D (ABCC2 rs717620 CC, mean (SD)): 0.77 (0.99) %
- 20(S)-PPD AUClast/D (ABCC2 rs717620 CT, mean (SD)): 1.09 (1.02)
- 20(S)-PPD Cmax/D (ABCC2 rs717620 CT, mean (SD)): 0.04 (0.04)
- Ratio 20(S)-PPD/CK AUClast/D (ABCC2 rs717620 CT, mean (SD)): 6.00 (7.83) %
- Ratio 20(S)-PPD/CK Cmax/D (ABCC2 rs717620 CT, mean (SD)): 1.65 (2.39) %
- 20(S)-PPD AUClast/D (ABCC2 rs2273697 GA, mean (SD)): 0.81 (0.63)
- 20(S)-PPD Cmax/D (ABCC2 rs2273697 GA, mean (SD)): 0.03 (0.02)
- Ratio 20(S)-PPD/CK AUClast/D (ABCC2 rs2273697 GA, mean (SD)): 4.54 (6.68) %
- Ratio 20(S)-PPD/CK Cmax/D (ABCC2 rs2273697 GA, mean (SD)): 0.96 (1.36) %
- 20(S)-PPD AUClast/D (ABCC2 rs2273697 GG, mean (SD)): 0.83 (0.84)
- 20(S)-PPD Cmax/D (ABCC2 rs2273697 GG, mean (SD)): 0.03 (0.03)
- Ratio 20(S)-PPD/CK AUClast/D (ABCC2 rs2273697 GG, mean (SD)): 4.19 (6.15) %
- Ratio 20(S)-PPD/CK Cmax/D (ABCC2 rs2273697 GG, mean (SD)): 1.22 (1.87) %
- 20(S)-PPD AUClast/D (ABCC2 rs2756109 GG, mean (SD)): 0.61 (0.41)
- 20(S)-PPD Cmax/D (ABCC2 rs2756109 GG, mean (SD)): 0.02 (0.02)
- Ratio 20(S)-PPD/CK AUClast/D (ABCC2 rs2756109 GG, mean (SD)): 2.42 (1.84) %
- 20(S)-PPD AUClast/D (ABCC2 rs3740066 CC, mean (SD)): 0.64 (0.51)
- 20(S)-PPD Cmax/D (ABCC2 rs3740066 CC, mean (SD)): 0.02 (0.02)
- Ratio 20(S)-PPD/CK AUClast/D (ABCC2 rs3740066 CC, mean (SD)): 3.03 (4.8) %
- Ratio 20(S)-PPD/CK Cmax/D (ABCC2 rs3740066 CC, mean (SD)): 0.78 (1.02) %
- 20(S)-PPD AUClast/D (ABCC2 rs3740066 CT, mean (SD)): 1.06 (0.99)
- 20(S)-PPD Cmax/D (ABCC2 rs3740066 CT, mean (SD)): 0.04 (0.03)
- Ratio 20(S)-PPD/CK AUClast/D (ABCC2 rs3740066 CT, mean (SD)): 5.95 (7.51) %
- Ratio 20(S)-PPD/CK Cmax/D (ABCC2 rs3740066 CT, mean (SD)): 1.63 (2.29) %
- 20(S)-PPD AUClast/D (ABCC2 rs3740066 TT, n = 1): 0.58 (—)
- 20(S)-PPD Cmax/D (ABCC2 rs3740066 TT, n = 1): 0.01 (—)
- Ratio 20(S)-PPD/CK AUClast/D (ABCC2 rs3740066 TT, n = 1): 1.04 (—) %
- Ratio 20(S)-PPD/CK Cmax/D (ABCC2 rs3740066 TT, n = 1): 0.22 (—) %
- 20(S)-PPD AUClast/D (ABCC3 rs4148416 CC, mean (SD)): 0.77 (0.69)
- 20(S)-PPD Cmax/D (ABCC3 rs4148416 CC, mean (SD)): 0.03 (0.02)
- Ratio 20(S)-PPD/CK AUClast/D (ABCC3 rs4148416 CC, mean (SD)): 3.64 (5.23) %
- Ratio 20(S)-PPD/CK Cmax/D (ABCC3 rs4148416 CC, mean (SD)): 0.90 (1.07) %
- 20(S)-PPD AUClast/D (ABCC3 rs4148416 CT, mean (SD)): 0.99 (1.01)
- 20(S)-PPD Cmax/D (ABCC3 rs4148416 CT, mean (SD)): 0.04 (0.04)
- Ratio 20(S)-PPD/CK AUClast/D (ABCC3 rs4148416 CT, mean (SD)): 6.12 (8.47) %
- Ratio 20(S)-PPD/CK Cmax/D (ABCC3 rs4148416 CT, mean (SD)): 1.87 (2.85) %
- 20(S)-PPD AUClast/D (ABCC3 rs4793665 CT, mean (SD)): 0.61 (0.58)
- 20(S)-PPD Cmax/D (ABCC3 rs4793665 CT, mean (SD)): 0.02 (0.02)
- Ratio 20(S)-PPD/CK AUClast/D (ABCC3 rs4793665 CT, mean (SD)): 2.27 (2.88) %
- Ratio 20(S)-PPD/CK Cmax/D (ABCC3 rs4793665 CT, mean (SD)): 0.54 (0.52) %
- 20(S)-PPD AUClast/D (ABCC3 rs4793665 TT, mean (SD)): 0.89 (0.82)
- 20(S)-PPD Cmax/D (ABCC3 rs4793665 TT, mean (SD)): 0.03 (0.03)
- Ratio 20(S)-PPD/CK AUClast/D (ABCC3 rs4793665 TT, mean (SD)): 4.86 (6.83) %
- Ratio 20(S)-PPD/CK Cmax/D (ABCC3 rs4793665 TT, mean (SD)): 1.32 (1.92) %
- 20(S)-PPD AUClast/D (ABCC3 rs12051822 GA, mean (SD)): 1.17 (0.94)
- 20(S)-PPD Cmax/D (ABCC3 rs12051822 GA, mean (SD)): 0.04 (0.03)
- Ratio 20(S)-PPD/CK AUClast/D (ABCC3 rs12051822 GA, mean (SD)): 6.84 (8.31) %
- Ratio 20(S)-PPD/CK Cmax/D (ABCC3 rs12051822 GA, mean (SD)): 1.44 (1.56) %
- 20(S)-PPD AUClast/D (ABCC3 rs12051822 GG, mean (SD)): 0.74 (0.72)
- 20(S)-PPD Cmax/D (ABCC3 rs12051822 GG, mean (SD)): 0.03 (0.03)
- Ratio 20(S)-PPD/CK AUClast/D (ABCC3 rs12051822 GG, mean (SD)): 3.60 (5.48) %
- Ratio 20(S)-PPD/CK Cmax/D (ABCC3 rs12051822 GG, mean (SD)): 1.09 (1.81) %
- 20(S)-PPD AUClast/D [1]: 2.65 (1.59)
- 20(S)-PPD Cmax/D [1]: 0.09 (0.03)
- Ratio 20(S)-PPD/CK AUClast/D [1]: 20.61 (14.96) %
- Ratio 20(S)-PPD/CK Cmax/D [1]: 4.33 (2.43) %
- 20(S)-PPD AUClast/D (ABCC4 rs1151471 TC, mean (SD)): 0.99 (0.81)
- 20(S)-PPD Cmax/D (ABCC4 rs1151471 TC, mean (SD)): 0.04 (0.03)
- Ratio 20(S)-PPD/CK AUClast/D (ABCC4 rs1151471 TC, mean (SD)): 5.99 (7.30) %
- Ratio 20(S)-PPD/CK Cmax/D (ABCC4 rs1151471 TC, mean (SD)): 1.83 (2.49) %
- 20(S)-PPD AUClast/D (ABCC4 rs1151471 TT, mean (SD)): 0.58 (0.54)
- 20(S)-PPD Cmax/D (ABCC4 rs1151471 TT, mean (SD)): 0.02 (0.02)
SMILES: CC(C)=CCC[C@](C)(O)[C@H]1CC[C@]2(C)[C@@H]1[C@H](O)C[C@@H]1[C@@]3(C)CC[C@H](O)C(C)(C)[C@@H]3CC[C@]12C [20(S)-PPD, 20(S)-protopanaxadiol]
